Data: ChEMBL document CHEMBL5331120, “Stapled β-Hairpin Antimicrobial Peptides with Improved Stability and Activity against Drug-Resistant Gram-Negative Bacteria” (J Med Chem, 2023)
Values after ≈ are worked out from the molar mass of the structure shown. Active and inactive are the calls of the source. The calls are words filed in the database; no cut-off is given here.

Columns and labels:
Pseudomonas aeruginosa = experiment: Antimicrobial activity against Pseudomonas aeruginosa ATCC 9027 assessed as inhibition of bacterial growth incubated for 18 hrs by broth microdilution method; format: functional
In short: (§1)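 Standard broth microdilution in MHB. Overnight culture (37 °C, 120 rpm) adjusted to OD600 0.07 and diluted 1000× to 3 × 10^5 CFU/mL. Peptides serially diluted in triplicate, 18 h at 37 °C with 120 rpm shaking. Growth read as OD600; MIC is the lowest concentration with no visible growth. Colistin served as control for Gram-negatives, vancomycin for S. aureus.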

Escherichia coli [1] = experiment: Antimicrobial activity against colistin resistant Escherichia coli clinical isolate R1 harboring mcr-1 gene assessed as inhibition of bacterial growth incubated for 18 hrs by broth microdilution method; format: functional, organism-based
In short: (§2)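 Overnight MHB culture (37 °C, 120 rpm) adjusted to OD600 0.07 (~10^8 CFU/mL), then diluted 1000× to 3 × 10^5 CFU/mL. Peptides serially diluted with the bacterial suspension in triplicate, shaken at 37 °C, 120 rpm for 18 h, then OD600 read. MIC is the lowest concentration with no visible growth. Colistin as positive control.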

[2] = Stability of compound assessed as trypsin (unknown origin) mediated compound degradation by measuring parent compound remaining measured after 1 hr by RP-HPLC analysis; format: ADME, protein assay; conditions: human, read-out: Stability
In short: (§3)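 Peptide with trypsin at a 1:2000 trypsin/peptide molar ratio, 37 °C, sampled at 15, 30, 60 and 90 min. Reaction stopped with an equal volume of 50% acetonitrile/1% TFA. Analysed on C18 RP-HPLC with UV at 220 nm; intact peptide given as % of AUC.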

Escherichia coli [3] = experiment: Antimicrobial activity against Escherichia coli ATCC 25922 assessed as inhibition of bacterial growth incubated for 18 hrs by broth microdilution method; format: functional; in short: as §1
Escherichia coli [4] = experiment: Antimicrobial activity against colistin/carbapenem resistant Escherichia coli clinical isolate R2 harboring mcr-1 and NDM-1 gene assessed as inhibition of bacterial growth incubated for 18 hrs by broth microdilution method; format: functional, organism-based; in short: as §2
Escherichia coli [5] = experiment: Antimicrobial activity against Escherichia coli ATCC 25922 assessed as fold increase in MIC compound pretreated for 1 hr with trypsin and measured after 18 hrs by broth microdilution method relative to control; format: functional; conditions: trypsin pretreatment 1 hr; MIC measured after 18 hrs
In short: (§4)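 Peptide incubated with trypsin at a 1:2000 trypsin/peptide molar ratio (e.g., 1 mM peptide with 0.5 μM trypsin), 37 °C, 1 h. Reaction stopped at 80 °C for 10 min, then serially diluted against E. coli in MHB broth microdilution. Inoculum 3 × 10^5 CFU/mL, 37 °C, 120 rpm, 18 h, read by OD600, triplicates. Fold change in MIC taken versus untreated control.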

Escherichia coli [6] = experiment: Antimicrobial activity against colistin/carbapenem resistant Escherichia coli clinical isolate R3 harboring NDM-7 and OXA-181 gene assessed as inhibition of bacterial growth incubated for 18 hrs by broth microdilution method; format: functional, organism-based
Staphylococcus aureus = experiment: Antimicrobial activity against Staphylococcus aureus ATCC 29737 assessed as inhibition of bacterial growth incubated for 18 hrs by broth microdilution method; format: functional, organism-based; in short: as §1
Erythrocyte = experiment: Hemolytic activity in human RBC upto 128 uM incubated for 1 hr by absorbance based analysis; format: toxicity, cell-based
In short: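 Washed human RBCs from healthy volunteers at 4% in PBS. Peptide at 4–128 μM, 37 °C for 1 h. Supernatant after 1000g, 10 min spin read at OD540. 1% Triton X-100 gave full lysis; % hemolysis derived and HC50 estimated.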

Escherichia coli [7] = experiment: Antimicrobial activity against Escherichia coli ATCC 25922 assessed as inhibition of bacterial growth incubated for 18 hrs in presence of 10% fetal bovine serum by broth microdilution method; format: functional, organism-based
In short: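 E. coli broth microdilution in MHB containing 10% fetal bovine serum. Inoculum 3 × 10^5 CFU/mL, diluted from an OD600 0.07 suspension. Incubated 18 h at 37 °C with 120 rpm shaking, OD600 read, triplicates. Fold change in MIC calculated against control MIC.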

Escherichia coli [8] = experiment: Antimicrobial activity against Escherichia coli ATCC 25922 assessed as inhibition of bacterial growth compound pretreated for 1 hr with trypsin and measured after 18 hrs by broth microdilution method; format: functional, organism-based; in short: as §4
Trypsin = Trypsin (Homo sapiens, UniProt P07477+P07478+P35030); experiment: Stability of compound assessed as trypsin (unknown origin) mediated compound degradation by measuring parent compound remaining measured after 1.5 hrs by RP-HPLC analysis; format: ADME, protein assay; in short: as §3
Escherichia coli [9] = experiment: Antimicrobial activity against colistin resistant Escherichia coli clinical isolate R1 harboring mcr-1 gene assessed as fold reduction in MIC incubated for 18 hrs by broth microdilution method; format: functional
Escherichia coli [10] = experiment: Antimicrobial activity against colistin/carbapenem resistant Escherichia coli clinical isolate R2 harboring mcr-1 and NDM-1 gene assessed as fold reduction in MIC incubated for 18 hrs by broth microdilution method; format: functional
Escherichia coli [11] = experiment: Antimicrobial activity against colistin/carbapenem resistant Escherichia coli clinical isolate R3 harboring NDM-7 and OXA-181 gene assessed as fold reduction in MIC incubated for 18 hrs by broth microdilution method; format: functional

Compound	MIC (Pseudomonas aeruginosa)	Activity (Escherichia coli [1])	remaining at 1 h [2]	MIC (Escherichia coli [3])	Activity (Escherichia coli [4])	fold change (FC) (Escherichia coli [5])	Activity (Escherichia coli [6])	Activity (Staphylococcus aureus)	Activity (Erythrocyte)	Activity (Pseudomonas aeruginosa)	Activity (Escherichia coli [3])	Activity (Escherichia coli [7])	Activity (Escherichia coli [8])	Stability (Trypsin; 1.5 h)	fold change (FC) (Escherichia coli [9])	fold change (FC) (Escherichia coli [10])	fold change (FC) (Escherichia coli [11])	remaining at 1.5 h (Trypsin; trypsin, read-out: Stability)
CC(C)C[C@@H]1NC(=O)[C@H](CCCCN)NC(=O)CNC(=O)C2CCCN2C(=O)[C@H](CCCCN)NC(=O)[C@H](CC(C)C)NC(=O)[C@H](CCCCN)NC(=O)[C@H](CC(C)C)NC(=O)[C@H](CCCCN)NC(=O)[C@@H](N)CC/C=C/CCC[C@@H](C(=O)O)NC(=O)[C@H](CCCCN)NC(=O)[C@H](CC(C)C)NC(=O)[C@H](CCCCN)NC1=O (single isomer, unassigned)	8 µM (≈ 12.8 µg/mL)	Active	< 10%	8 µM (≈ 12.8 µg/mL)	Active	>=2	Active	inactive	Non-Toxic									
CC(C)C[C@H](NC(=O)[C@H](CCCCN)NC(=O)[C@H](CC(C)C)NC(=O)[C@H](CCCCN)NC(=O)[C@@H]1CCC/C=C/CC[C@H](NC(=O)[C@H](CCCCN)NC(=O)[C@H](CC(C)C)NC(=O)[C@H](CCCCN)NC(=O)[C@@H](N)CC(C)C)C(=O)N[C@@H](CCCCN)C(=O)N2CCC[C@@H]2C(=O)NCC(=O)N[C@@H](CCCCN)C(=O)N1)C(=O)O			< 10%			>=2		inactive	Non-Toxic									
CC(C)C[C@@H]1NC(=O)[C@H](CCCCN)NC(=O)CNC(=O)[C@H]2CCCN2C(=O)[C@H](CCCCN)NC(=O)[C@H](CC(C)C)NC(=O)[C@H](CCCCN)NC(=O)[C@@H]2CC/C=C\CC[C@H](NC(=O)[C@H](CCCCN)NC1=O)C(=O)N[C@@H](CCCCN)C(=O)N[C@H](C(=O)O)CC/C=C\CC[C@H](N)C(=O)N[C@@H](CCCCN)C(=O)N2								inactive	Non-Toxic	inactive	inactive	Active	Active					
CC(C)C[C@@H]1NC(=O)[C@H](CCCCN)NC(=O)CNC(=O)[C@H]2CCCN2C(=O)[C@H](CCCCN)NC(=O)[C@H](CC(C)C)NC(=O)[C@H](CCCCN)NC(=O)[C@@H]2CC/C=C\CCC[C@H](NC(=O)[C@H](CCCCN)NC1=O)C(=O)N[C@@H](CCCCN)C(=O)N[C@H](C(=O)O)CC/C=C/CCC[C@H](N)C(=O)N[C@@H](CCCCN)C(=O)N2								inactive	Non-Toxic	inactive	inactive	Active	Active	Unstable	2	2	2	
CC(C)C[C@H](NC(=O)[C@H](CCCCN)NC(=O)[C@H](CC(C)C)NC(=O)[C@H](CCCCN)NC(=O)[C@@H]1CC/C=C/CC[C@H](NC(=O)[C@H](CCCCN)NC(=O)[C@H](CC(C)C)NC(=O)[C@H](CCCCN)NC(=O)[C@@H](N)CC(C)C)C(=O)N[C@@H](CCCCN)C(=O)N2CCC[C@@H]2C(=O)NCC(=O)N[C@@H](CCCCN)C(=O)N1)C(=O)O	8 µM (≈ 12.7 µg/mL)	Active		8 µM (≈ 12.7 µg/mL)	Active			inactive	Non-Toxic			Active	Active					> 40%
CC(C)C[C@H](NC(=O)[C@H](CCCCN)NC(=O)[C@@H]1CC/C=C/CC[C@H](NC(=O)[C@H](CCCCN)NC(=O)[C@@H](N)CC(C)C)C(=O)N[C@@H](CCCCN)C(=O)N[C@@H](CC(C)C)C(=O)N[C@@H](CCCCN)C(=O)N2CCCC2C(=O)NCC(=O)N[C@@H](CCCCN)C(=O)N[C@@H](CC(C)C)C(=O)N[C@@H](CCCCN)C(=O)N1)C(=O)O (single isomer, unassigned)	8 µM (≈ 12.7 µg/mL)	Active		8 µM (≈ 12.7 µg/mL)	Active	>=2		inactive	Non-Toxic									
CC(C)C[C@@H]1NC(=O)[C@H](CCCCN)NC(=O)[C@@H]2CC/C=C/CC[C@H](NC(=O)[C@H](CCCCN)NC(=O)[C@H](CC(C)C)NC(=O)[C@H](CCCCN)NC(=O)[C@@H](N)CC/C=C/CC[C@@H](C(=O)O)NC(=O)[C@H](CCCCN)NC1=O)C(=O)N[C@@H](CCCCN)C(=O)N1CCC[C@@H]1C(=O)NCC(=O)N[C@@H](CCCCN)C(=O)N2								inactive	Non-Toxic	inactive	inactive	Active	Active		2	2	2	
CC(C)C[C@@H]1NC(=O)[C@H](CCCCN)NC(=O)[C@@H]2CCC/C=C\CC[C@H](NC(=O)[C@H](CCCCN)NC(=O)[C@H](CC(C)C)NC(=O)[C@H](CCCCN)NC(=O)[C@@H](N)CC/C=C/CCC[C@@H](C(=O)O)NC(=O)[C@H](CCCCN)NC1=O)C(=O)N[C@@H](CCCCN)C(=O)N1CCC[C@@H]1C(=O)NCC(=O)N[C@@H](CCCCN)C(=O)N2								inactive	Non-Toxic	inactive	inactive	Active	Active		2	2	2	
CC(C)C[C@H](NC(=O)[C@H](CCCCN)NC(=O)[C@@H]1CCC/C=C/CC[C@H](NC(=O)[C@H](CCCCN)NC(=O)[C@@H](N)CC(C)C)C(=O)N[C@@H](CCCCN)C(=O)N[C@@H](CC(C)C)C(=O)N[C@@H](CCCCN)C(=O)N2CCCC2C(=O)NCC(=O)N[C@@H](CCCCN)C(=O)N[C@@H](CC(C)C)C(=O)N[C@@H](CCCCN)C(=O)N1)C(=O)O (single isomer, unassigned)	8 µM (≈ 12.8 µg/mL)		< 10%	8 µM (≈ 12.8 µg/mL)		>=2		inactive	Non-Toxic									
